# An excerpt weighted towards active compounds, which were near 9.8% of everything screened.
# Lmaj promast: Leishmania major promastigote growth inhibition, primary screen | 9% of 200,000 active | Leishmania major promastigotes, resazurin fluorescence viability | inhibition, % at 10 µM; in the data active means inhibition above about 50%;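 further: promastigotes grown with compound for 44 hours at 28 °C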
# WT yeast gro inh: growth inhibition of WT strain, primary screen, mitochondrial fusion inhibitor project, WT and mutant strains, chemical genetic | inhibition, % at 10 µM | mitochondrial fusion phenotypic screen | 2.1% of 190,000 active | AID 1362, 2008; in the data active means inhibition above about 58%; tested in S. cerevisiae
# PMI act satM6P: human PMI activators, high substrate, primary screen, biochemical, fluorescence intensity, near-saturating mannose 6-phosphate | Mannose-6-phosphate isomerase (Homo sapiens), P34949 | coupled PMI enzyme assay, resazurin fluorescence, 20 min; stronger effect = higher value; 1 = untreated enzyme, 0 = substrate-free blank | activation factor at 20 µM | 0.34% of 190,000 active | AID 1216, 2008;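 active means activation factor of 2 or more at 20 µM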
#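 Material: human phosphomannose isomerase with PGI, G6PDH, diaphorase coupling enzymes. Quantity: 15 ng/mL PMI. Medium: HEPES pH 7.4 buffer with MgCl2 and Tween-20. Reagent: Near-saturating mannose-6-phosphate, 1.0 mM. Compound: 20 µM single dose. Times: enzyme reaction with compound 20 min at room temperature. Detection: resorufin fluorescence at Ex 544/Em 590 nm.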
# m-calpain inh: inhibitors of pig calpain II, primary screen, biochemical, fluorogenic peptide substrate, 1536-well; purified calpain II, 30 min; inhibition, % at 16 µM; 0.37% of 220,000 active;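 active means inhibition above about 50%, limit read from the data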
# Rad51 HR inh: human RAD51 strand exchange inhibitors, primary screen, biochemical, fluorescence. 0.085% of 200,000 active. inhibition, % at 10 µM. AID 1385, 2008. hRad51 DNA strand exchange, fluorescence dequenching;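 active means inhibition above 40% at the single screening dose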;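 further: 0% = DMSO control wells and 100% = blanks with heterologous ssDNA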
# Target sequence (Q06609 whole entry, looked up): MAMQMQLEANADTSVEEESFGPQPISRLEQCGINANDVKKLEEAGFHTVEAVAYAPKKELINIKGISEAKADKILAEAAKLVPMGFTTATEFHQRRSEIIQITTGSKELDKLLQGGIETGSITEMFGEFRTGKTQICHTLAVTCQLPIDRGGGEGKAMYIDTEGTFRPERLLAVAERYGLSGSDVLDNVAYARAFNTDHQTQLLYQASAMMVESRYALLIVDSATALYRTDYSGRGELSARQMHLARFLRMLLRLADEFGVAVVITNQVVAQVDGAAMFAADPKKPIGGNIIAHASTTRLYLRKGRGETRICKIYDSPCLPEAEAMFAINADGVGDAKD
#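 Read-out basis: percent inhibition relative to plate controls and blanks / Assay system: human Rad51 nucleoprotein filaments preassembled on unlabelled ssDNA / Timing: filaments 15 min 37 °C, then compound 30 min / Control set: per-plate controls and blanks / Technique: fluorescence dequenching at 485/520 nm / Compound: 10 µM final, single point / Also added: Fluorescein- and BHQ1-tagged 47-mer duplex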
# PMI act: activators of human PMI, primary screen, biochemical, fluorescence intensity, near-Km mannose 6-phosphate | Mannose-6-phosphate isomerase (Homo sapiens), P34949 | purified human PMI, coupled resazurin fluorescence, 20 min; stronger effect = higher value; 1 = vehicle control, 0 substrate-free wells | activation factor at 20 µM | 0.005% of 190,000 active | AID 1214, 2008;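 active means activation factor of 2 or more at 20 µM, relative to plate controls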
# * hit, by the source's call; . = no result shown.
SMILES,Lmaj promast,WT yeast gro inh,PMI act satM6P,m-calpain inh,Rad51 HR inh,PMI act
N=c1n(CCN2CCCC2)c2ccccc2n1CC(O)c1ccco1 (stereo not drawn),-2,40,1,15,-2,0.9
Cc1cccc(-n2nnc3c(=O)n(CC(=O)Nc4cc(C)on4)cnc32)c1,17,-4,1,19,1,1
COc1ccc(S(=O)(=O)N2CCCCC2)cc1NC(=S)Nc1ccccc1,84*,4,1,15,-4,0.9
COc1ccc(-n2cccc2C=O)cc1,-6,-15,1,11,.,0.9
Cc1cc(C)nc(Sc2ccc([N+](=O)[O-])cc2[N+](=O)[O-])n1,87*,-3,1,-4,-13,1
Cc1ccccc1CNC(=O)c1ccc(CSCc2ccccc2)cc1,7,38,0.8,26,8,0.8
O=C(O)CCC(=O)Nc1ccc(C(=O)OCC(=O)c2ccc(Cl)cc2Cl)cc1,-22,7,0.9,-55,6,0.9
CCOc1ccc(-n2c(-c3ccc(OC)cc3)c[n+]3c2CCCCC3)cc1,100*,12,1,-10,2,0.9
COc1ccc(Cn2c(=O)c3[nH]cnc3n(-c3ccc(C)cc3)c2=O)cc1,.,.,.,34,-14,.
Cc1sc(NC(=O)C2CCCCC2C(=O)O)c(C(N)=O)c1-c1ccc(C(C)(C)C)cc1 (stereo not drawn),-7,-9,1,-124,-6,1
CCOC(=O)C1CCN(C(=O)c2ccccc2NS(=O)(=O)c2ccc(F)cc2)CC1,53*,11,1.1,4,-2,0.9
Cc1c(NC(=O)C(C)N2C(=O)NC3(CCC(C)CC3)C2=O)c(=O)n(-c2ccccc2)n1C (stereo not drawn),1,-13,0.9,17,-22,1
CCN(CC)CC(=O)Nc1ccc(/C(C)=N/NC2=NCCN2)cc1,28,-37,1.1,-17,9,1.1
O=S(=O)(NCC1NCCc2ccccc21)c1ccccc1 (stereo not drawn),-3,-14,0.9,-6,7,1
Cc1nn(C)c(C)c1S(=O)(=O)N(CC(=O)Nc1ccc2c(c1)OCO2)c1ccc(C(C)C)cc1,50*,11,0.9,3,1,0.9
CCCCOc1ccc(C(=O)NNC(=S)NC(=O)CC)cc1,93*,88,1.2,1,.,1.1
CC(C)c1nc2scc(-c3ccc(Cl)cc3)c2c(=O)n1N,.,.,.,21,-20,.
COc1ccc(Oc2cccc(Cl)c2CNC(=O)CCC(=O)O)cc1,.,.,.,2,.,.
CC(C)Oc1cccc(C(=O)C2CCCN(Cc3cccn3-c3ccccn3)C2)c1 (stereo not drawn),98*,6,1.1,-12,-5,1
CCc1cc(CN2CCOCC2)c(NC(=O)c2ccccc2)s1,10,-9,0.9,-4,-2,0.9
COc1ccc(C(=O)C2CCCN(Cc3cnc(N4CCCC4)s3)C2)cc1OC (stereo not drawn),72*,4,0.9,4,.,0.8
COCCNC(=O)CCC(=O)NNc1nc2ccccc2c2nc(-c3ccccc3)nn12,-2,-4,1.1,-32,8,1
O=S(=O)(N1CCCCC1)n1c(Cc2ccccc2)nc2ccccc21,54*,8,0.9,11,-2,0.9
Cc1ccc(S(=O)(=O)NN2C(=O)c3ccccc3NC2c2ccco2)cc1 (stereo not drawn),-1,-3,0.9,-254,-3,0.9
Cc1ncc(CN2CCC(CO)(CCOc3ccccc3)CC2)s1,.,.,.,-2,.,.
SMILES,Lmaj promast,WT yeast gro inh,PMI act satM6P,m-calpain inh,Rad51 HR inh,PMI act
Cc1ccc2c(N)c(C#N)sc2n1,3,87*,0.8,-66,-1,0.8
C=CCc1cc(Cl)ccc1OCCOCCNC(C)(C)C,99*,12,1.1,-27,-40,1
Cn1c(=O)c(=O)n(C)c2cc(S(=O)(=O)N3CCCC3C(=O)NCc3cccs3)ccc21 (stereo not drawn),.,.,.,-26,.,.
CCn1c(C)nc2cc(C(=O)N=Nc3c(O)[nH]c4ccccc34)ccc21,54*,1,1,-10,8,1
C=CCn1c(O)c(N=NC(=S)Nc2ccccc2F)c2cc(S(=O)(=O)N3CCOCC3)ccc21,-1,25,0.7,-148,-18,0.9
C=CCNS(=O)(=O)c1cccc(C(C)=O)c1,54*,-7,1.1,-6,1,1
Cc1cc(/C=C2\SC(=Nc3ccc(F)cc3)NC2=O)c(C)n1-c1ccc(S(N)(=O)=O)cc1,57*,-1,1,-155,-13,0.9
CC(=O)/C(C#N)=C1\NC(=O)C(Cc2ccccc2Cl)S1 (stereo not drawn),2,76*,1.1,-9,.,1.2
C=C(C)Cn1c(C)cc(C)c(S(=O)(=O)c2ccc(C)cc2)c1=O,68*,31,0.9,30,-4,0.9
CCOc1cccc(OCCCCn2ccnc2)c1,87*,4,0.9,-16,3,0.9
CC(=O)Nc1ccc(C=C(C(C)=O)C(C)=O)cc1,.,.,.,-15,-1,.
S=C(NC1CCCCC1)N1CCn2cccc2C1c1ccncc1 (stereo not drawn),0,-4,0.9,0,1,1
CCN(CC)S(=O)(=O)c1cccc(NC(=O)c2cc(-c3cccs3)nn2-c2ccccc2)c1,98*,-8,0.9,-1,4,0.9
COc1ccc(NC(=O)CCc2nc3ccccc3[nH]2)cc1,0,-11,1,0,3,1
CCCN(C#N)c1nc(NCC)nc(NC(C)C)n1,8,-3,1,52*,-2,1
COc1ccc(C)cc1NC(=O)CN(c1ccccc1F)S(C)(=O)=O,1,7,1,-14,.,1
COc1cc(C)c(Cl)cc1S(=O)(=O)n1cnc(C)c1,89*,12,1,-54,1,1
CC(=O)c1ccc(N2CCN(C(=O)Nc3cccc(F)c3)CC2)cc1,37,-2,1,-7,-2,1
CC(CCc1ccccc1)NCC(O)c1ccc(O)c(C(N)=O)c1 (stereo not drawn),84*,6,1,-117,1,1
COc1cccc(C(=O)Nc2nc(-c3ccccc3)c(-c3ccccc3)o2)c1,6,74*,1.1,-10,-4,0.9
CC/C(=N\NC(=S)Nc1ccc(OC)cc1)c1ccc(OC(F)F)cc1,-4,49,0.8,14,-2,0.9
CN(Cc1ccccc1)C(=O)CCC(=O)N(C)Cc1ccccc1,-5,-7,1,-7,-5,1.1

# Assay outcomes as filed in PubChem BioAssay.
